Experimental data from ChEMBL document CHEMBL1156888, “The first low microM SecA inhibitors” (Bioorg Med Chem, 2010).
Calls of active or inactive are those of the source. No cut-off for these calls is given here.

Legend:
Escherichia coli [1] = experiment: Inhibition of Escherichia coli SecA N-terminal fragment EcN68 assessed as phosphate release at 30 uM by Malachite green assay
Outline: (§1)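 ATPase of truncated E. coli SecA N68 (lacks C-terminal regulatory domain), 2.25 µg per reaction, with 2 mM ATP in 50 mM Tris-HCl pH 7.6, 20 mM KCl, 20 mM NH4Cl, 1 mM DTT, 2 mM Mg(OAc)2, 10% DMSO. Run at 40 °C for 20 min, stopped with malachite green then citric acid, 40 min at room temperature, A660 read. Activity remaining expressed as percent of compound-free control. At least triplicate, SEM.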

Escherichia coli [2] = experiment: Inhibition of Escherichia coli SecA N-terminal fragment EcN68 assessed as phosphate release at 100 uM by Malachite green assay; outline: as §1
[3] = Inhibition of Escherichia coli full length SecA assessed as phosphate release by Malachite green assay
Outline: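 Full-length SecA (5 µg) in 50 µL with 2 mM ATP, 50 mM Tris-HCl pH 7.6, 20 mM KCl, 20 mM NH4Cl, 1 mM DTT, 2 mM Mg(OAc)2, 10% DMSO; 40 °C, 40 min. Stopped with malachite green then 34% citric acid; 40 min room temperature, A660. Activity as percent of no-compound controls; at least triplicate.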

Escherichia coli [4] = experiment: Inhibition of Escherichia coli SecA N-terminal fragment EcN68 assessed as phosphate release at 5 uM by Malachite green assay; outline: as §1
Escherichia coli [5] = experiment: Antimicrobial activity against wild type Escherichia coli MC4100 after 10 to 12 hrs; type: functional, organism-based
Outline: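 E. coli K-12 wild-type strain MC4100. Log-phase cells (OD600 ~0.5 to 1.0) diluted to OD600 0.05, compounds added from 100% DMSO stocks, final 5% DMSO. Cultured with shaking at 37 °C, 1050 rpm, for 10 to 12 h.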

[6] = Inhibition of Escherichia coli SecA N-terminal fragment EcN68 assessed as phosphate release by Malachite green assay
Outline: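 Truncated SecA lacking the C-terminal regulatory domain (2.25 µg) in 50 µL with 2 mM ATP, 50 mM Tris-HCl pH 7.6, 20 mM KCl, 20 mM NH4Cl, 1 mM DTT, 2 mM Mg(OAc)2, 10% DMSO; 40 °C, 20 min. Stopped with malachite green then 34% citric acid; 40 min room temperature, A660. Percent remaining ATPase versus no-compound controls; at least triplicate.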

Escherichia coli [7] = experiment: Antimicrobial activity against permeability mutant Escherichia coli NR698 after 10 to 12 hrs; type: functional, organism-based
Outline: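 Outer-membrane-permeable MC4100 imp4213 mutant; log-phase cells (OD600 ~0.5–1.0) diluted to OD600 0.05, compounds added from 100% DMSO stocks, cultures with 5% DMSO final, shaken at 37 °C, 1050 rpm, 10–12 h.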

| SMILES | inhibition (Escherichia coli [1]) | inhibition (Escherichia coli [2]) | further results |
| --- | --- | --- | --- |
| N#Cc1c(-c2ccccc2)nc(SCc2ccc(CSC3=NC(=O)C(C#N)C(c4ccccc4)=N3)cc2)[nH]c1=O (stereo not drawn) | Active | Active | – |
| N#Cc1c(-c2cccc3ccccc23)nc(SCc2ccccc2)[nH]c1=O | Active | – | – |
| Cc1onc(-c2c(Cl)cccc2Cl)c1C(=O)N1CCCCC1 | – | inactive | – |
| Cc1ccccc1NC(=O)c1c(-c2c(Cl)cccc2Cl)noc1C | – | inactive | IC50 [3]: 60 µM |
| Cc1ccc(NC(=O)c2c(-c3c(Cl)cccc3Cl)noc2C)c(C)c1 | – | inactive | – |
| Cc1cc(NC(=O)c2c(-c3c(Cl)cccc3Cl)noc2C)ccc1Br | – | inactive | – |
| Cc1ccc2oc(SCc3ccc(CSc4nc5cc(C)ccc5o4)cc3)nc2c1 | – | Active | – |
| Cc1ccc(C2=NC(SCc3ccc(CSc4nc(-c5ccc(C)cc5)c(C#N)c(=O)[nH]4)cc3)=NC(=O)C2C#N)cc1 (stereo not drawn) | Active | Active | inhibition (Escherichia coli [4]): Active |
| O=[N+]([O-])c1cccc2oc(SCc3ccc(CSc4nc5c([N+](=O)[O-])cccc5o4)cc3)nc12 | – | Active | – |
| c1ccc2oc(SCc3ccc(CSc4nc5ccccc5o4)cc3)nc2c1 | – | Active | – |
| Cc1onc(-c2c(Cl)cccc2Cl)c1C(=O)N1CCSCC1 | – | inactive | – |
| Cc1onc(-c2c(Cl)cccc2Cl)c1C(=O)Nc1ccccc1F | – | inactive | – |
| Cc1onc(-c2c(Cl)cccc2Cl)c1C(=O)NCc1cccc(Br)c1 | – | inactive | – |
| N#Cc1c(-c2cccc3ccccc23)nc(SCc2ccc(CSC3=NC(=O)C(C#N)C(c4cccc5ccccc45)=N3)cc2)[nH]c1=O (stereo not drawn) | Active | Active | inhibition (Escherichia coli [4]): Active |
| Cc1onc(-c2c(Cl)cccc2Cl)c1C(=O)NCc1ccccc1Br | – | inactive | – |
| Cc1cccc(C2=NC(SCc3ccc(CSc4nc(-c5cccc(C)c5)c(C#N)c(=O)[nH]4)cc3)=NC(=O)C2C#N)c1 (stereo not drawn) | Active | Active | – |
| Cc1onc(-c2c(Cl)cccc2Cl)c1C(=O)Nc1cccc(Cl)c1 | – | inactive | – |
| Clc1ccc2nc(SCc3ccc(CSc4nc5ccc(Cl)cc5s4)cc3)sc2c1 | – | Active | – |

| SMILES | inhibition (Escherichia coli [1]) | inhibition (Escherichia coli [2]) | further results |
| --- | --- | --- | --- |
| CC(C)c1ccc(C2=NC(SCc3ccc(CSc4nc(-c5ccc(C(C)C)cc5)c(C#N)c(=O)[nH]4)cc3)=NC(=O)C2C#N)cc1 (stereo not drawn) | Active | Active | inhibition (Escherichia coli [4]): Active |
| N#Cc1c(-c2ccc(-c3ccccc3)cc2)nc(SCc2ccc(CSC3=NC(=O)C(C#N)C(c4ccc(-c5ccccc5)cc4)=N3)cc2)[nH]c1=O (stereo not drawn) | Active | Active | MIC (Escherichia coli [5]): inactive; inhibition (Escherichia coli [4]): Active; IC50 [6]: 2 µM; IC50 [3]: 50 µM |
| CCc1ccc(C2=NC(SCc3ccc(CSc4nc(-c5ccc(CC)cc5)c(C#N)c(=O)[nH]4)cc3)=NC(=O)C2C#N)cc1 (stereo not drawn) | Active | Active | inhibition (Escherichia coli [4]): Active |
| Cc1onc(-c2c(F)cccc2Cl)c1C(=O)Nc1ccc(Sc2ccccc2)nc1Sc1ccccc1 | – | Active | – |
| N#Cc1c(-c2ccc(Br)cc2)nc(SCc2ccccc2)[nH]c1=O | Active | – | – |
| Cc1onc(-c2c(Cl)cccc2Cl)c1C(=O)Nc1ccc(F)c(Cl)c1 | – | inactive | – |
| N#Cc1c(-c2ccc(Br)cc2)nc(SCc2ccc(CSC3=NC(=O)C(C#N)C(c4ccc(Br)cc4)=N3)cc2)[nH]c1=O (stereo not drawn) | Active | Active | inhibition (Escherichia coli [4]): Active; IC50 [6]: 2 µM; IC50 [3]: 20 µM |
| COc1ccc(C2=NC(SCc3ccc(CSc4nc(-c5ccc(OC)cc5)c(C#N)c(=O)[nH]4)cc3)=NC(=O)C2C#N)cc1 (stereo not drawn) | Active | Active | – |
| Cc1onc(-c2c(Cl)cccc2Cl)c1C(=O)NC1CCCCC1 | – | inactive | – |
| Clc1ccc2oc(SCc3ccc(CSc4nc5cc(Cl)ccc5o4)cc3)nc2c1 | – | Active | – |
| O=[N+]([O-])c1ccc2oc(SCc3ccc(CSc4nc5cc([N+](=O)[O-])ccc5o4)cc3)nc2c1 | – | Active | – |
| Cc1onc(-c2c(Cl)cccc2Cl)c1C(=O)N1CCOCC1 | – | inactive | – |
| CC(C)c1ccc(-c2nc(SCc3ccccc3)[nH]c(=O)c2C#N)cc1 | Active | – | – |
| CCc1ccc(-c2nc(SCc3ccccc3)[nH]c(=O)c2C#N)cc1 | Active | – | – |
| Cc1cccc(NC(=O)c2c(-c3c(Cl)cccc3Cl)noc2C)c1 | – | inactive | – |
| Cc1onc(-c2c(Cl)cccc2Cl)c1C(=O)NC1CCC(C)CC1 (stereo not drawn) | – | inactive | – |
| N#Cc1c(-c2ccc(-c3ccccc3)cc2)nc(SCc2ccccc2)[nH]c1=O | Active | – | MIC (Escherichia coli [5]): inactive; MIC (Escherichia coli [7]): Active |
